Test results: paper PMC8370032 (Bioorganic & medicinal chemistry, 2021)

Columns and labels:
myeloma cells = details: cited from earlier work
RPMI-8226 cells [1] = assay: MTT assay; assay type: cell-based, human; details: RPMI-8226, 48 hours
RPMI-8226 cells [2] = assay type: cell-based, human
Outline: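 RPMI-8226 myeloma cells were exposed to a range of test-compound concentrations for 48 h, with lovastatin 10 μM as positive control. Lysates were immunoblotted for unmodified Rap1a (antibody detects only unmodified protein), H-Ras and β-tubulin (loading), and the same lysates were used for a lambda light chain ELISA (% of untreated control; mean ± SD, n=3; two-tailed t-test, p<0.05). LEC is the lowest concentration giving a visible unmodified Rap1a band plus a significant light chain rise.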

SMILES | cytotoxicity in MTT assay (RPMI-8226 cells [1]) | also measured
CC(C)=CCC/C(C)=C/Cn1cc(CC(C)(P(=O)([O-])[O-])P(=O)([O-])[O-])nn1.[Na+].[Na+].[Na+].[Na+] [Compound 3] | – | increase in potency in cellular assays compared to the parent compound 1 (myeloma cells): 5 fold
CCC(Cc1cn(C/C=C(\C)CCC=C(C)C)nn1)(P(=O)([O-])[O-])P(=O)([O-])[O-].[Na+].[Na+].[Na+].[Na+] [Compound 4] | – | decrease in potency in cellular assays (relative to 1) (myeloma cells): five-fold
CC(C)=CCC/C(C)=C/Cn1cc(CC(F)(P(=O)([O-])[O-])P(=O)([O-])[O-])nn1.[Na+].[Na+].[Na+].[Na+] [Compound 7, (2-[1-(3,7-Dimethyl-octa-2,6-dienyl)-1H-[1,2,3]triazol-4-yl]-1-fluoro-1-phosphono-ethyl)-phosphonic acid] | induced cytotoxicity | –
C=C(Cc1cn(C/C=C(\C)CCC=C(C)C)nn1)P(=O)([O-])[O-].[Na+].[Na+] [Compound 11] | neither of the monophosphonates (11, 27), induced cytotoxicity | –
CC(C)=CCC/C(C)=C/Cn1cc(CC(CN)(P(=O)([O-])[O-])P(=O)([O-])[O-])nn1.[Na+].[Na+].[Na+].[Na+] [Compound 17] | induced cytotoxicity | –
CC(C)=CCC/C(C)=C/Cn1cc(CCP(=O)([O-])[O-])nn1.[Na+].[Na+] [Compound 27] | neither of the monophosphonates (11, 27), induced cytotoxicity | –
CC(C)=CCC/C(C)=C/Cn1cc(C=C(P(=O)([O-])[O-])P(=O)([O-])[O-])nn1.[Na+].[Na+].[Na+].[Na+] [Compound 29, Disodium [1-[bis(sodiooxy)phosphoryl]-2-[1-[3,7-dimethylocta-2,6-dien-1-yl]-1H-1,2,3-triazol-4-yl]ethenyl]phosphonate] | induced cytotoxicity | potency in cellular assays relative to cyclopropyl derivative 31 (RPMI-8226 cells [2]): two-fold more potent
CC(C)=CCC/C(C)=C/Cn1cc(CC(O)(P(=O)([O-])[O-])P(=O)([O-])[O-])nn1.[Na+].[Na+].[Na+].[Na+] [Compound 37] | induced cytotoxicity | –
